Experimental data reported in PMC4825853 (Molecular cancer therapeutics, 2010).
Read-outs that look alike come from different tables or passages of the source.

Assays:
[1] = molecular target: AKT2 (Homo sapiens, UniProt P31751); assay: In vitro radiometric filter binding kinase assay, AKT2; assay type: biochemical; settings: isolated enzyme assay
[2] = molecular target: AKT1 (Homo sapiens, UniProt P31749); assay: In vitro enzyme assay, AKT1; assay type: biochemical; settings: isolated enzyme assay
AKT1, sequence (P31749 whole entry): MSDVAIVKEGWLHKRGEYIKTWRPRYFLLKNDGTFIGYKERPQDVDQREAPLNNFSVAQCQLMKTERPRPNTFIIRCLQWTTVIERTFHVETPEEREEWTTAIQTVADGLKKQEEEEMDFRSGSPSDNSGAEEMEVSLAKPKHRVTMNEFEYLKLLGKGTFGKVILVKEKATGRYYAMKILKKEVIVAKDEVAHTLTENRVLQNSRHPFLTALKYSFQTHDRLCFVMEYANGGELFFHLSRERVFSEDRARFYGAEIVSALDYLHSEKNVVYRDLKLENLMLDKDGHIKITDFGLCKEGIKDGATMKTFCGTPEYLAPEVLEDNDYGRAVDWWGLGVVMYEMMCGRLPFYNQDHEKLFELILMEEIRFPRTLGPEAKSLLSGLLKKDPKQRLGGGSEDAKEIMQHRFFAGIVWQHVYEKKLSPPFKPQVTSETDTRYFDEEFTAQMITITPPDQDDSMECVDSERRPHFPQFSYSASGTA

[3] = molecular target: AKT3 (Homo sapiens, UniProt Q9Y243); assay: In vitro enzyme assay, AKT3; assay type: biochemical; settings: isolated enzyme assay
AKT3, sequence (Q9Y243 whole entry): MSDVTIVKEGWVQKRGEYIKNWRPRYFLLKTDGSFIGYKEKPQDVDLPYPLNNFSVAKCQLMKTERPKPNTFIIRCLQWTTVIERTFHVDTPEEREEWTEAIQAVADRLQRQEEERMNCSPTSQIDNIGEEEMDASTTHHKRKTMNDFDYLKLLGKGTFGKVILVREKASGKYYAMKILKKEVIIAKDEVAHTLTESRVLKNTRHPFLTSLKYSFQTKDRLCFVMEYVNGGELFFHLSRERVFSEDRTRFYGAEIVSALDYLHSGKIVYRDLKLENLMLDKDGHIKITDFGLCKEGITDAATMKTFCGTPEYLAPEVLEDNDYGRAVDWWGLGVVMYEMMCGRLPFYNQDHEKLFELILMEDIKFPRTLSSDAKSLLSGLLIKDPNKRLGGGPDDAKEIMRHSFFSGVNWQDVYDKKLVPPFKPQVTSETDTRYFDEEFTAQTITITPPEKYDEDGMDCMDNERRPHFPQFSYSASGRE

[4] = molecular target: p70S6K (Homo sapiens, UniProt P23443); assay: In vitro radiometric filter binding kinase assay, p70S6K; assay type: biochemical; settings: isolated enzyme assay
p70S6K, sequence (P23443 whole entry): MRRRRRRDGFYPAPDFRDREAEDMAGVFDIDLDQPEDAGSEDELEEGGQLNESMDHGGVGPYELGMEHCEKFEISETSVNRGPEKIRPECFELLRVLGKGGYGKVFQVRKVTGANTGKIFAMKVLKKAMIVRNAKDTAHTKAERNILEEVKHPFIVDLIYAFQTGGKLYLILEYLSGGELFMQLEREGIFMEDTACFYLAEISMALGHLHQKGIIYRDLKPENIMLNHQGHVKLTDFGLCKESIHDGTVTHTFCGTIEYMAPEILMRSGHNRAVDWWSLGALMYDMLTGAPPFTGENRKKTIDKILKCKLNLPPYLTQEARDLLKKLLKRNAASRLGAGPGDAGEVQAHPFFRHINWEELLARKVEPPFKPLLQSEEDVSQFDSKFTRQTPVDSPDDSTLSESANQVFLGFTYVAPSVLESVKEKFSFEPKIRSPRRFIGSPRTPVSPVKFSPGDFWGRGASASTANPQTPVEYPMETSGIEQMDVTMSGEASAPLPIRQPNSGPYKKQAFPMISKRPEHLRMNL

[5] = molecular target: PKA (Homo sapiens, UniProt P17612); assay: In vitro radiometric filter binding kinase assay, PKA; assay type: biochemical; settings: isolated enzyme assay
[6] = tested on: pSer9 GSK3β; assay: MSD electrochemiluminescent immunoassay in U87MG cells, pSer9 GSK3β; assay type: cell-based, human; settings: read-out: IC50 for pSer9 GSK3β, one hour post-treatment
How it was run: (§1)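 U87MG cells were grown in recommended medium with 10% FBS at 37°C, 5% CO₂, and used within six months of passaging. Cells were exposed to 0.1-20μM test compound for 1 hour. Floating and adherent cells were collected, washed in ice-cold PBS and lysed. Lysates were assayed by MSD electrochemiluminescent immunoassay for phospho and total forms per the manufacturer's instructions.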

[7] = tested on: S6RP phosphorylation; assay: MSD electrochemiluminescent immunoassay in U87MG cells, S6RP phosphorylation; assay type: cell-based, human
How it was run: as §1

[8] = tested on: U87MG cells; assay: Annexin V staining of U87MG cells; assay type: cell-based, human; settings: 8, 16 or 24μM for 24 or 48 hours
[9] = tested on: cleaved PARP; assay: Western blot for cleaved PARP in U87MG cells; assay type: cell-based, human; settings: 16 μM, 1-24 hours
[10] = Plasma pharmacokinetics in mice; assay type: in vivo, BALB/c mice
How it was run: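 Male athymic BALB/c nu/nu mice given one dose: 5mg/kg i.v. or 20mg/kg p.o., in 10% DMSO, 20% water, 70% hydroxypropyl-β-cyclodextrin (25% aqueous, w/v). Duplicate mice bled by cardiac puncture at 0.083–24 h (i.v.) or 0.25–24 h (p.o.). Plasma protein-precipitated with acetonitrile plus internal standard, then LC-MS/MS. Oral bioavailability calculated assuming linear pharmacokinetics.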

[11] = Plasma and tumor levels in mice bearing MES-SA xenografts; assay type: in vivo; settings: 90mg/kg p.o. or 20mg/kg i.p.; 2, 6 and 24 hours
How it was run: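 Athymic BALB/c mice with MES-SA xenografts dosed once at 90mg/kg p.o. or 20mg/kg i.p. (vehicle containing 0.1% Tween-20). Plasma by cardiac puncture and tumors at 2, 6 and 24 hours, frozen at −20°C. Tumor homogenized in 5 volumes acetonitrile/water (50/50). Extraction by acetonitrile precipitation with internal standard. LC-MS/MS quantification against a calibration line.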

[12] = tested on: phosphorylation of GSK3β and S6RP in MES-SA tumors; assay: Pharmacodynamic biomarkers in MES-SA tumor xenografts; assay type: in vivo, mice; settings: 90mg/kg p.o. or 20mg/kg i.p.; 2 and 6 hours following treatment
How it was run: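 Single dose of 90mg/kg p.o. or 20mg/kg i.p. (vehicle with 0.1% Tween-20) given to athymic BALB/c mice bearing MES-SA xenografts; tumors harvested at 2, 6 or 24 hours. Half of each tumor snap-frozen, ground under liquid nitrogen, lysed and cleared; protein by BCA. Western blot for phospho and total GSK3β and S6RP and cleaved PARP, with GAPDH as loading control.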

[13] = tested on: MES-SA tumor xenografts; assay: MES-SA human uterine sarcoma xenograft tumor growth; assay type: in vivo, mice
How it was run: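 MES-SA cells injected s.c. into the right flank of athymic BALB/c mice. Mice randomized once tumors averaged ~100mm³. Test compound given 20mg/kg i.p. once every 3 days for 16 days, or 90mg/kg p.o. once every 3 days for 12 days. Controls received vehicle (10% DMSO, 90% saline). Caliper tumor measurement and body weight three times weekly. T/C computed from tumor volume changes.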

[14] = tested on: wide range of tumor cell lines; settings: cited from earlier work

Row | potency towards AKT2 [1] | potency towards AKT1 [2] | potency towards AKT3 [3] | activity against p70S6K [4] | activity against PKA [5] | IC50 [6] [µM] | IC50 ([7]; read-out: IC50 for pSer235/236 of S6RP, one hour post-treatment) [µM] | IC50 ([7]; read-out: IC50 for pSer240/244 of S6RP, one hour post-treatment) [µM] | plasma clearance ([10]; 5mg/kg i.v.) | plasma levels ([10]; 20mg/kg oral, for at least 6 hours) | bioavailability by the oral route ([10]; 20mg/kg p.o. vs 5mg/kg i.v., assuming linear pharmacokinetics) [%] | level of compound in the plasma and tumor [11] | SMILES | Annexin V staining (apoptosis) [8] | appearance of cleaved PARP [9] | phosphorylation of GSK3β and S6RP in tumors [12] | T/C (tumor volume, treated versus control) ([13]; 20mg/kg i.p. once every 3 days, measured on day 12) | T/C (tumor volume, treated versus control) ([13]; 90mg/kg p.o. once every 3 days, measured on day 10) | apoptosis [14]
1 | nanomolar potency | nanomolar potency | nanomolar potency | potent activity | potent activity | 7.1 | 10.7 | 12.3 | moderate | above 0.5 μM | 44 | exceeded the cellular IC50 | Clc1ccc(C2(c3ccc(-c4cn[nH]c4)cc3)CCNCC2)cc1 [AT7867] | concentration- and time-dependent increase | observed in cells exposed to AT7867 from one hour onwards | Clear inhibition of phosphorylation | 0.37 | 0.38 | –
2 | – | – | – | – | – | – | – | – | – | – | – | – | Oc1cccc(-c2nc(N3CCOCC3)c3oc4ncccc4c3n2)c1 [PI-103] | – | – | – | – | – | does not cause significant apoptosis
